# Rows were chosen to be rich in hits. Some 4.9% of all compounds tested hit in one or more screens of this group.
# HSF-1 act = increases HSF-1 driven luciferase reporter signal; AID 504408; activation, % at 9 µM; NIH3T3-HGL HSF-1 luciferase reporter, MG132, 8 h; 100% = twice DMSO control signal; 300,000 compounds, 1.7% hits;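 active means mean replicate activation of at least 50% with a set share of replicates each reaching 50%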;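 further: 0% = median of the neutral control wells and 100% = twice that signal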
# PHOSPHO1 block = PHOSPHO1 (human) inhibition; Q8TCT1; recombinant PHOSPHO1, absorbance phosphatase assay; inhibition, % at 13.3 µM; 290,000 compounds, 1.1% hits; in the data active means inhibition above about 60%
# Hep lipid drop = modulators of hepatic lipid droplet formation. AML12 mouse hepatocytes, oleate lipid droplets, BODIPY imaging. inhibition, % at 6.5 µM. 240,000 compounds, 0.4% hits;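 active means lipid droplet intensity inhibited by at least 50%, with more than 500 cells counted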
#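 Assay system: AML12 mouse liver cells | Compound: 6.5 µM single-point dosing | Schedule: Overnight exposure | Technique: Fluorescence imaging, 20x objective, two fields per well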
# CHT PAM = allosterically activates the human high affinity choline transporter | Q9GZV3 | CHT-expressing cells, membrane potential dye, choline EC20; stronger effect = higher value; LV-AA mutant CHT in HEK293 cells | B-score at 10 µM | 310,000 compounds, 0.49% hits | AID 488977;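 active means initial fluorescence not abnormally high and integrated response B-score, plate-corrected, over 3 SD above library mean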
# Target sequence (Q9GZV3 whole entry, looked up): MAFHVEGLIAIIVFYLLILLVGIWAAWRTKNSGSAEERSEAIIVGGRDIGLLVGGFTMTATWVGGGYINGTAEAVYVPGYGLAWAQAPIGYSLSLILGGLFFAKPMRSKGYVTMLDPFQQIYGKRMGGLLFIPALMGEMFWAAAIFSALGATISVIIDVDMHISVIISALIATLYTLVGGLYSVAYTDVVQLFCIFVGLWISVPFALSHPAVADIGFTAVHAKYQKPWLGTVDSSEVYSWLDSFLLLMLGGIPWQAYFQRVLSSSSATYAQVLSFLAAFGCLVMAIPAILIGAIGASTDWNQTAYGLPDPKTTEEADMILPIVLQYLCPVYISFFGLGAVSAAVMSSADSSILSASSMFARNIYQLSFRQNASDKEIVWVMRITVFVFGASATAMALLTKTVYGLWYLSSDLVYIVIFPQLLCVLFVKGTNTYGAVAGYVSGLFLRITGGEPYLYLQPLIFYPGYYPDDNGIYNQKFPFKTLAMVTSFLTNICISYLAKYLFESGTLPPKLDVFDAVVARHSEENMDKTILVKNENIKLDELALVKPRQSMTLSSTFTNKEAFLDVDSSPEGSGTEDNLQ
# HSF1 inh = HSF1 inhibition; NIH3T3-HGL HSE-luciferase, MG132-induced, luminescence 8 h; stronger effect = lower value; activity change, negative = inhibition, % at 7.5 µM (by protocol); 300,000 compounds, 0.77% hits; AID 2098;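 active means more than half of replicate wells show activity change below -50%, luminescence cut by over half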;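 further: luciferase reports HSF-1 transcriptional activity via heat shock element; 0% = median of DMSO wells and -100% = zero luminescence signal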
# CHT block = inhibitors of human choline transporter CHT. 310,000 compounds, 0.86% hits. CHT-expressing cells, membrane potential dye, choline response; stronger effect = lower value. AID 488975. B-score at 10 µM;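 active means B-score over 3 SD under the library average, and starting fluorescence ratio not unusually high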;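 further: choline stimulus applied at its EC90 after an EC20 pre-addition; B-score computed on integrated fluorescence ratio after choline addition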
# Active calls of the source: *; i = inactive; x = no result given.
SMILES,HSF-1 act,PHOSPHO1 block,Hep lipid drop,CHT PAM,HSF1 inh,CHT block
COc1cc(NC(=O)c2ccco2)c(C(=O)OCC(=O)c2c[nH]c3ccccc23)cc1OC,-36,10,8,i,-35,i
Cc1cc2ncn(/N=C/c3ccc([N+](=O)[O-])o3)c2cc1C,x,69*,x,i,x,i
Cc1csc(-c2cnn(-c3ccccc3)c2NC(=O)c2cccc(F)c2)n1,-8,5,-12,i,4,i
CN(CCOc1ccccc1)C(=O)C1CCC(=O)N(CCc2ccc(Cl)cc2)C1 (stereo not given),59*,13,-15,i,23,i
Cc1noc2ncnc(N3CCCC3)c12,-5,43,4,i,-1,i
COc1ccc(-c2nc(C#N)c(N3CCCCC3)o2)cc1,74*,28,-3,i,20,i
NNc1ccccc1C(F)(F)F,x,-53,4,x,x,x
CCC(C(=O)NC(C)(C)C)N(Cc1ccc(F)cc1)C(=O)c1snc(C(N)=O)c1N (stereo not given),-77,8,-15,i,-67*,i
O=C1C=CC(O)(c2cc(=O)c3c(O)cc(O)cc3o2)C=C1,-93,23,-72,i,-91*,i
O=C(NC1CC1)C1=C[C@@H](c2coc3ccccc3c2=O)C[C@@H](OCc2ccc(CO)cc2)O1,-11,14,-1,i,-7,i
CCN(C1CCS(=O)(=O)C1)S(=O)(=O)c1cc(C)ccc1C (stereo not given),39,x,x,i,19,i
N=C(N)SCCc1cnc[nH]1,x,x,x,i,x,i
CC12CCC3C(CCC4N(CCO)CCC34C)C1CCC2O (stereo not given),11,20,6,i,0,i
CCOC(=O)c1oc2nc(C)c3c(c2c1N)CC(C)(C)OC3,2,4,x,i,-7,i
CC(C)OC(=O)CSc1nnc(COc2ccc([N+](=O)[O-])cc2)n1C,9,-29,3,i,1,i
COc1cc(-c2nc(-c3ccc4c(c3)-c3ccccc3S4(=O)=O)c(-c3ccccc3)[nH]2)cc(OC)c1O,65*,11,14,i,61,i
COc1ccc(OC)c2c1C(=O)C(Cl)=C(Cl)C2=O,-71,20,10,i,-70*,i
C=CCOc1c(Br)cc(/C=N/Nc2ccc(C(=O)O)cc2)cc1OCC,-53,-3,-26,i,-53*,i
O=c1nc2s/c(=C\c3ccc(-c4ccccc4[N+](=O)[O-])o3)c(=O)n2nc1-c1ccccc1,2,74*,1,x,7,x
O=C(O)c1ccc(/C=N/n2cc(-c3ccccc3)[nH]c2=S)cc1,-24,97*,0,i,-6,i
Cc1nc2c(ccc3nc(NC(=O)Cc4cccc5ccccc45)sc32)s1,-68,-11,x,i,-56*,i
CC(=O)N=c1scc(-c2ccccc2)n1-c1cccc(O)c1,-4,11,5,i,-6,i
O=c1c2ccccc2n2cnnc2n1-c1ccccc1,-5,-28,x,i,7,i
CCOC(=O)C(=O)Nc1nccs1,4,16,23,i,-6,i
COC(=O)c1cc(Br)c(=O)n(-c2ccc(OC)cc2)c1,8,4,-6,i,-3,i
SMILES,HSF-1 act,PHOSPHO1 block,Hep lipid drop,CHT PAM,HSF1 inh,CHT block
COc1ccc(OC)c(C2CC(=O)N3CN(c4ccccc4)CSC3=C2C#N)c1 (stereo not given),-21,83*,x,i,0,i
Cc1ccc2sc(N(CCCN(C)C)C(=O)CCS(=O)(=O)c3ccccc3)nc2c1C,111*,0,-19,i,75,i
COc1ccc(O)c(C(=O)c2cnc3c(c2)CN(C)C(=O)N3)c1,-1,20,-2,i,11,i
Cc1cccc2cc(C(c3nnnn3C3CCCC3)N3CCOCC3)c(=O)[nH]c12 (stereo not given),-4,86*,x,i,-8,i
Cc1cccc(C)c1NC(=O)COC(=O)c1ccccc1[N+](=O)[O-],-7,63*,-23,i,-1,i
CC(=O)c1ccc(S(=O)(=O)N2CCC(c3nc4ccccc4[nH]3)CC2)cc1,-18,6,-5,i,-13,i
CCCn1cc(S(=O)(=O)c2ccccc2)c(=O)c2cc(OCC)ccc21,16,34,-19,i,1,i
CCn1c(=O)n(CC)c2cc(N3CCCC3)c(NC(=O)c3ccccc3OC)cc21,0,30,-7,i,-2,i
Nc1cc([N+](=O)[O-])ccc1Nc1ccc(O)cc1,15,-63,-7,i,4,i
Cc1cc(/C=C(/C#N)c2cccc(Cl)c2)c(C)n1C,67*,34,x,i,32,i
C=CCOc1ccccc1CN(C(=O)CCl)c1ccc2c(c1)OCO2,-93,39,-3,i,-93*,i
CC(C)(C)c1ccc(C(=O)NCC(=O)N2CCNC(=O)C2)cc1,-9,28,1,i,-5,i
CC1CN(C(=O)Nc2ccc3c(c2)OCCO3)CC(C)O1 (stereo not given),-64,16,x,i,-58*,i
O=C(CCCCCNC(=O)c1ccccc1Cl)N/N=C/c1ccco1,3,-4,4,i,0,i
CC(C)n1c(SCC(=O)NC2CC2)nnc1-c1ccco1,-3,66*,16,i,4,i
N#C/C(=C(/O)c1ccc2c(c1)OCO2)c1nc2cc(C(F)(F)F)ccc2s1,31,-13,-28,i,4,-8.3*
COc1cccc(C2C(C(=O)c3cc4ccccc4o3)=C(O)C(=O)N2c2cc(C)on2)c1OC (stereo not given),6,22,x,i,5,i
O=C1/C(=C/c2ccccc2F)SC(=S)N1CCC(=O)N1CCCCC1CCO (stereo not given),1,64*,-11,i,0,i
c1ccc(Cc2nn3c(C4COc5ccccc5O4)nnc3s2)cc1 (stereo not given),23,62*,-2,i,7,i
CCS(=O)(=O)CCSc1nc2ccccc2s1,1,-10,x,i,-2,i
CCOC(=O)N1CCN(C(=O)c2cn(C)c3ccc(S(=O)(=O)N(C)C4CCCCC4)cc3c2=O)CC1,-1,26,-4,i,3,i
CC1Cc2ccccc2N1C(=O)CSc1ccccc1 (stereo not given),26,7,-42,i,29,i
COc1ccc(NC(=O)C2CCN(S(=O)(=O)c3cccnc3)CC2)cc1Cl,-5,70*,-19,i,-4,i
O=C(COc1ccc(F)cc1Br)N1CCc2ccccc21,80*,3,-14,i,23,i
Cc1ccc(C(=O)N/C(=C\c2ccc(-c3cccc([N+](=O)[O-])c3)o2)C(=O)NCCCN(C)C)cc1,10,3,-5,i,-2,i
